The test system of one data set is Leishmania donovani. Description: Antileishmanial activity against Leishmania donovani MHOM/ET/67/L82 amastigotes assessed as growth inhibition incubated for 70 hrs by resazurin based inverted microscopic analysis. The class given is functional, organism-based. Conditions: Leishmania donovani, MHOM/ET/67/L82, 70 h. A digest of the protocol: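 Axenic L. donovani amastigotes (MHOM/ET/67/L82); racemates tested unless stated; miltefosine as positive control. Some values come from a separate run and were rescaled by that run's relative miltefosine IC50.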

The test system of the next data set is L6. Description: Cytotoxicity against rat L6 cells assessed as reduction in cell viability incubated for 70 hrs by resazurin staining based inverted microscopic analysis. To be noted: L6, 70 h. In short, it runs like this: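 Rat L-6 skeletal myoblast line; racemates tested unless stated.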
A general note: Alamar Blue is a resazurin reagent that responds to reducing activity.

Data set [1] in a line: Selectivity index, ratio of IC50 for cytotoxicity against rat L6 cells to IC50 for antileishmanial activity against Leishmania donovani MHOM/ET/67/L82 amastigotes. The class given is toxicity, cell-based. To be noted: read-out: Ratio IC50.
Data set [2] in a line: Metabolic stability in mouse liver microsomes assessed as metabolite formation by ester hydrolysis at 100 umol/L incubated for 90 mins in absence of UDPGA by LC-MS analysis. Conditions: 1.5 h, 100 µM. A general note: Liver microsomes are vesicles of endoplasmic reticulum, rich in cytochrome P450 enzymes.
Data set [3] is described as follows: Metabolic stability in mouse liver microsomes assessed as metabolite formation by glucuronidation at 100 umol/L incubated for 90 mins in presence of UDPGA by LC-MS analysis. To be noted: 1.5 h, 100 µM.

Regarding `CC(C)OC(=O)/C=C/c1cc(O)c2c(c1)[C@H](C(=O)OC(C)C)[C@@H](c1ccc(O)c(O)c1)O2` (racemic), the IC50 in the data set on Leishmania donovani was found to be 0.54 µM; in the data set on L6, 10.2 µM. Also, in data set [1], the selectivity ratio was 18.9. Further, the Drug metabolism result in data set [2] and in data set [3] was “Metabolite_Detected” each time.
As for `CC(C)(C)OC(=O)/C=C/c1cc(F)c2c(c1)[C@H](C(=O)OC(C)(C)C)[C@@H](c1ccc(O)c(F)c1)O2` (racemic), the IC50 in the data set on Leishmania donovani came to 1.97 µM; in the data set with L6, 9.22 µM. For the same compound, in data set [1], the selectivity ratio amounted to 4.7.
With `CC(C)OC(=O)/C=C/c1ccc2c(c1)[C@H](C(=O)OC(C)C)[C@@H](c1ccc(O)cc1)O2` (racemic), the 50% inhibitory concentration (IC50) with Leishmania donovani came out at 4.21 µM; with L6, 14.3 µM. The selectivity ratio in data set [1] turned out to be 3.4.
`OC[C@H]1c2cc(Br)ccc2O[C@@H]1c1ccc(O)cc1` (racemic): the values for the IC50 in the data set on Leishmania donovani and with L6 were 18.8 µM and 22 µM, respectively. For the same compound, the selectivity ratio in data set [1] amounted to 1.2.
For `COc1cc([C@H]2Oc3ccc(Br)cc3[C@@H]2C)ccc1O` (racemic), the values for the IC50 with Leishmania donovani and with L6 were 24.8 µM and 13.1 µM, respectively. Moreover, the selectivity ratio in data set [1] is 0.5.
Turning to `C/C=C/c1cc(OC)c2c(c1)[C@H](C)[C@@H](c1ccc(O)c(OC)c1)O2` (racemic) [LICARIN A], the IC50 worked out at 6.45 µM in the data set with Leishmania donovani and 6.21 µM with L6. Also, the selectivity ratio in data set [1] was determined as 1.
Take `C=CCOC(=O)/C=C/c1cc(O)c2c(c1)[C@H](C(=O)OCC=C)[C@@H](c1ccc(O)c(O)c1)O2` (racemic): the values for the 50% inhibitory concentration (IC50) with Leishmania donovani and in the data set on L6 were 6.32 µM and 6.41 µM, respectively. Further, the selectivity ratio in data set [1] was determined as 1.
Regarding `CCCCOC(=O)/C=C/c1cc(O)c2c(c1)[C@H](C(=O)OCCCC)[C@@H](c1ccc(O)c(O)c1)O2` (racemic), the IC50 in the data set on Leishmania donovani is 1.66 µM; with L6, 9.34 µM. In addition, in data set [1], the selectivity ratio amounted to 5.6.
With `COC(=O)/C=C/c1cc(OC)c2c(c1)[C@H](C(=O)OC)[C@@H](c1ccc(O)c(OC)c1)O2` (racemic), the IC50 came to 10.6 µM in the data set with Leishmania donovani and 2.43 µM in the data set on L6. Moreover, the selectivity ratio in data set [1] came to 0.2.
With `OC[C@H]1c2cc(-c3cccnc3F)ccc2O[C@@H]1c1ccc(O)cc1` (racemic), the IC50 in the data set on Leishmania donovani worked out at 18.8 µM; with L6, 52.4 µM. The selectivity ratio in data set [1] came to 2.8.
For `COC(=O)/C=C/c1ccc2c(c1)[C@H](C(=O)OC)[C@@H](c1ccc(O)cc1)O2` (racemic) the same measures were 7.84 µM, 23.2 µM and 3.
As to `COc1cc([C@H]2Oc3c(OC)cc(/C=C/C(=O)OC(C)C)cc3[C@@H]2C(=O)OC(C)C)ccc1O` (racemic), the IC50 in the data set with Leishmania donovani came to 3.95 µM; with L6, 10.3 µM. The selectivity ratio in data set [1] was 2.6.
For `CC(C)CC(=O)/C=C/c1cc(O)c2c(c1)[C@H](C(=O)CC(C)C)[C@@H](c1ccc(O)c(O)c1)O2` (racemic), the results for the IC50 in the data set on Leishmania donovani and with L6 were 4.42 µM and 5 µM, respectively. For the same compound, in data set [1], the selectivity ratio amounted to 1.1.
With `COc1cc([C@H]2Oc3c(OC)cc(/C=C/C(=O)OC(C)(C)C)cc3[C@@H]2C(=O)OC(C)(C)C)ccc1O` (racemic), the IC50 with Leishmania donovani is 2.1 µM; in the data set with L6, 11.4 µM. Moreover, the selectivity ratio in data set [1] turned out to be 5.4.
For `COc1ccc([C@H]2Oc3ccccc3[C@@H]2COC(C)=O)cc1` (racemic), the figures for the IC50 with Leishmania donovani and with L6 were 58.4 µM and 43.9 µM, respectively. Besides, the selectivity ratio in data set [1] was 0.8.
For `COc1ccc([C@H]2Oc3ccc(Br)cc3[C@@H]2CO)cc1OC` (racemic) the same measures were 33.8 µM, 21.2 µM and 0.6.
With `CC(C)NC(=O)/C=C/c1cc(O)c2c(c1)[C@H](C(=O)NC(C)C)[C@@H](c1ccc(O)c(O)c1)O2` (racemic), the IC50 in the data set on Leishmania donovani is 82.3 µM; in the data set with L6 it was 55.5 µM. Further, the selectivity ratio in data set [1] came to 0.7.
The corresponding values for `COc1cc([C@H]2Oc3c(OC)cc(/C=C/C(=O)O)cc3[C@@H]2C(=O)O)ccc1O` (racemic) are 6.89 µM, 259 µM and 37.6.
As for `CCCNC(=O)/C=C/c1cc(OC)c2c(c1)[C@H](C(=O)NCCC)[C@@H](c1ccc(O)c(OC)c1)O2` (racemic), the results for the IC50 with Leishmania donovani and in the data set with L6 were 8.88 µM and 73.8 µM, respectively. In addition, the selectivity ratio in data set [1] was 8.3.
`CC(=O)Oc1ccc([C@H]2Oc3ccc(/C=C/C(=O)OC(C)(C)C)cc3[C@@H]2C(=O)OC(C)(C)C)cc1` (racemic): the IC50 in the data set with Leishmania donovani amounted to 2.06 µM; with L6, 11.8 µM. In data set [1], the selectivity ratio was 5.7.
As for `C[C@H]1c2cc(Br)ccc2O[C@@H]1c1ccc(O)cc1` (racemic), the results for the IC50 in the data set with Leishmania donovani and in the data set with L6 were 32.5 µM and 56.6 µM, respectively. Also, the selectivity ratio in data set [1] came out at 1.7.
Regarding `CC(C)(C)OC(=O)/C=C/c1cc(O)c2c(c1)[C@H](C(=O)OC(C)(C)C)[C@@H](c1ccc(O)c(O)c1)O2` (racemic), the figures for the IC50 in the data set on Leishmania donovani and in the data set with L6 were 1.66 µM and 9.05 µM, respectively. Besides, the selectivity ratio in data set [1] was 5.5.
With `COc1ccc([C@H]2Oc3ccc(/C=C/C(=O)OC(C)(C)C)cc3[C@@H]2CO)cc1OC` (racemic), the IC50 with Leishmania donovani stood at 10.7 µM; with L6, 22.9 µM. Moreover, the selectivity ratio in data set [1] was 2.1.
As for `COc1cc([C@H]2Oc3c(OC)cc(/C=C/C(=O)NCCO)cc3[C@@H]2C(=O)NCCO)ccc1O` (racemic), the IC50 with Leishmania donovani and in the data set with L6 was 212 µM throughout. Also, the selectivity ratio in data set [1] was found to be 1.
Turning to `Cc1ccc(-c2ccc3c(c2)[C@H](CO)[C@@H](c2ccc(O)cc2)O3)s1` (racemic), the IC50 with Leishmania donovani amounted to 16.1 µM; in the data set with L6 it was 15.8 µM. In data set [1], the selectivity ratio came out at 1.
With `COc1cc([C@H]2Oc3ccc(Br)cc3[C@@H]2CO)c(Br)cc1O` (racemic), the results for the IC50 with Leishmania donovani and with L6 were 10.7 µM and 40.6 µM, respectively. For the same compound, the selectivity ratio in data set [1] was 3.8.

For orientation: IC50 means the point on the concentration scale where inhibition reaches its midpoint.

Values taken from ChEMBL document CHEMBL4765412, “(±)-trans-2-phenyl-2,3-dihydrobenzofurans as leishmanicidal agents: Synthesis, in vitro evaluation and SAR analysis” (Eur J Med Chem, 2020).
